# According to ChEMBL document CHEMBL1255300, “Pharmacodynamics of the antibacterial effect and emergence of resistance to tomopenem, formerly RO4908463/CS-023, in an in vitro pharmacokinetic model of Staphylococcus aureus infection” (Antimicrob Agents Chemother, 2008):
# Calls of active or inactive are those of the source. No cut-off for these calls is given here.
# Key:
# Staphylococcus aureus [1] = experiment: Antibacterial activity against methicillin-resistant Staphylococcus aureus 33815 in in vitro pharmacokinetic model assessed as viable count at 2 times of MIC; type: functional
# How it was run: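 Preexposure population analysis profile: model sample at time zero plated on nutrient agar with tomopenem at multiples of the MIC. Growth counted as log CFU/ml, detection limit 2 log10.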
# Staphylococcus aureus [2] = experiment: Antibacterial activity against methicillin-resistant Staphylococcus aureus 33829 infected in in vitro pharmacokinetic model assessed as time required to 99% killing at 1500 mg, iv every 8 hrs using 10^6 CFU/ml inoculum; type: functional
# How it was run: (§1)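 Single-compartment dilutional in vitro PK model, 10% Mueller-Hinton broth, 37°C, stirred, dilution 132 ml/h. […] Inoculum 10^6 CFU/ml (added 45 min pre-dose) or 10^8 CFU/ml (run overnight). Viable counts by spiral plating, beta-lactamase neutralization, detection limit 10^2 CFU/ml. At least triplicate.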
# Staphylococcus aureus [3] = experiment: T>MIC for 4-log drop in count in methicillin-resistant Staphylococcus aureus 33922 in in vitro pharmacokinetic model after 24 hrs using 10^6 CFU/ml inoculum; type: functional
# Staphylococcus aureus [4] = experiment: Antibacterial activity against methicillin-resistant Staphylococcus aureus 33921 infected in in vitro pharmacokinetic model assessed as reduction in viable count at 1500 mg, iv every 8 hrs measured after 36 hrs using 10^6 CFU/ml inoculum; type: functional; how it was run: as §1
# Staphylococcus aureus [5] = experiment: Antibacterial activity against methicillin-resistant Staphylococcus aureus 33829 assessed as viable count at 2 times of MIC after 24 hrs using 10^6 CFU/ml inoculum; type: functional, organism-based
# Staphylococcus aureus [6] = experiment: Antibacterial activity against methicillin-resistant Staphylococcus aureus 33815 infected in in vitro pharmacokinetic model assessed as time required to 99.9% killing at 750 mg, iv every 8 hrs using 10^6 CFU/ml inoculum; type: functional
# Staphylococcus aureus [7] = experiment: AUBKC (0 to 48 hrs) in methicillin-resistant Staphylococcus aureus 33829 infected in in vitro pharmacokinetic model at 1500 mg, iv every 8 hrs using 10^6 CFU/ml inoculum; type: functional
# How it was run: (§2)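 Single-compartment dilutional in vitro PK model at 37°C in 10% Mueller-Hinton broth, stirred, flow 132 ml/h. […] Inoculum 10^6 CFU/ml added 45 min before dosing, or 10^8 CFU/ml run overnight. Viable counts with β-lactamase neutralisation. AUBKC by log-linear trapezoidal rule, at least triplicate.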
# Staphylococcus aureus [8] = experiment: AUBKC (0 to 24 hrs) in methicillin-resistant Staphylococcus aureus 33922 infected in in vitro pharmacokinetic model at 750 mg, iv every 8 hrs using 10^6 CFU/ml inoculum; type: functional; how it was run: as §2
# Staphylococcus aureus [9] = experiment: Antibacterial activity against methicillin-resistant Staphylococcus aureus 33827 infected in in vitro pharmacokinetic model assessed as time required to 99.9% killing at 1500 mg, iv every 8 hrs using 10^8 CFU/ml inoculum; type: functional; how it was run: as §1
# Staphylococcus aureus [10] = experiment: Antibacterial activity against methicillin-resistant Staphylococcus aureus 33922 infected in in vitro pharmacokinetic model assessed as reduction in viable count at 1500 mg, iv every 8 hrs measured after 24 hrs using 10^8 CFU/ml inoculum; type: functional
# Staphylococcus aureus [11] = experiment: T>MIC for 3-log drop in count in methicillin-resistant Staphylococcus aureus 33922 in in vitro pharmacokinetic model after 24 hrs using 10^6 CFU/ml inoculum; type: functional
# Staphylococcus aureus [12] = experiment: AUBKC (0 to 24 hrs) in methicillin-resistant Staphylococcus aureus 33922 infected in in vitro pharmacokinetic model at 750 mg, iv every 8 hrs using 10^8 CFU/ml inoculum; type: functional; how it was run: as §2
# Staphylococcus aureus [13] = experiment: Antibacterial activity against methicillin-resistant Staphylococcus aureus 33921 assessed as viable count at 2 times of MIC after 24 hrs using 10^6 CFU/ml inoculum; type: functional, organism-based
# Staphylococcus aureus [14] = experiment: Antibacterial activity against methicillin-resistant Staphylococcus aureus 33815 infected in in vitro pharmacokinetic model assessed as time required to 99% killing at 1500 mg, iv every 8 hrs using 10^6 CFU/ml inoculum; type: functional
# Staphylococcus aureus [15] = experiment: Antibacterial activity against methicillin-resistant Staphylococcus aureus 33922 infected in in vitro pharmacokinetic model assessed as reduction in viable count at 1500 mg, iv every 8 hrs measured after 12 hrs using 10^8 CFU/ml inoculum; type: functional
# Staphylococcus aureus [16] = experiment: T>MIC for 3-log drop in count in methicillin-resistant Staphylococcus aureus 33829 in in vitro pharmacokinetic model after 24 hrs using 10^6 CFU/ml inoculum; type: functional
# Staphylococcus aureus [17] = experiment: T>MIC for 2-log drop in count in methicillin-resistant Staphylococcus aureus 33820 in in vitro pharmacokinetic model after 24 hrs using 10^6 CFU/ml inoculum; type: functional
# Staphylococcus aureus [18] = experiment: T>MIC for 2-log drop in count in methicillin-resistant Staphylococcus aureus 33827 in in vitro pharmacokinetic model after 24 hrs using 10^8 CFU/ml inoculum; type: functional
# Staphylococcus aureus [19] = experiment: Antibacterial activity against methicillin-resistant Staphylococcus aureus 33815 infected in in vitro pharmacokinetic model assessed as reduction in viable count at 750 mg, iv every 8 hrs measured after 48 hrs using 10^8 CFU/ml inoculum; type: functional
# How it was run: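 PK model at 37°C in 10% MHB. […] A 0.5 McFarland suspension (1 ml) was added and the model run overnight to reach 10^8 CFU/ml before dosing. Counts were spiral-plated on nutrient agar with β-lactamase. Change in log CFU/ml was measured from time 0; at least triplicate.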
# Staphylococcus aureus [20] = experiment: Antibacterial activity against methicillin-resistant Staphylococcus aureus 33827 infected in in vitro pharmacokinetic model assessed as reduction in viable count at 750 mg, iv every 8 hrs measured after 48 hrs using 10^6 CFU/ml inoculum; type: functional; how it was run: as §1
# Staphylococcus aureus [21] = experiment: AUBKC (0 to 48 hrs) in methicillin-resistant Staphylococcus aureus 33829 infected in in vitro pharmacokinetic model at 750 mg, iv every 8 hrs using 10^6 CFU/ml inoculum; type: functional; how it was run: as §2
smiles,measurement,setting,value
C[C@@H](O)[C@H]1C(=O)N2C(C(=O)O)=C(S[C@H]3C[C@@H](C(=O)N4CC[C@H](NC(=O)CNC(=N)N)C4)N(C)C3)[C@H](C)[C@H]12 [TOMOPENEM],log10CFU/ml,Staphylococcus aureus [1],<2
same,Time,Staphylococcus aureus [2],7 h
same,fT>MIC,Staphylococcus aureus [3],21.5%
same,log10CFU/ml,Staphylococcus aureus [4],4.2
same,Activity,Staphylococcus aureus [5],inactive
same,Time,Staphylococcus aureus [6],12 h
same,AUBC,Staphylococcus aureus [7],37.4 log10CFU/ml.hr
same,AUBC,Staphylococcus aureus [8],20.2 log10CFU/ml.hr
same,Time,Staphylococcus aureus [9],12 h
same,log10CFU/ml,Staphylococcus aureus [10],5
same,fT>MIC,Staphylococcus aureus [11],9.4%
same,AUBC,Staphylococcus aureus [12],71.5 log10CFU/ml.hr
same,Activity,Staphylococcus aureus [13],inactive
same,Time,Staphylococcus aureus [14],3 h
same,log10CFU/ml,Staphylococcus aureus [15],1.5
same,fT>MIC,Staphylococcus aureus [16],21.5%
same,fT>MIC,Staphylococcus aureus [17],14.5%
same,fT>MIC,Staphylococcus aureus [18],39.6%
same,log10CFU/ml,Staphylococcus aureus [19],5
same,log10CFU/ml,Staphylococcus aureus [20],3.3
same,AUBC,Staphylococcus aureus [21],25 log10CFU/ml.hr
